# EP2 modulator – EP2 receptor (human) modulation. P43116. EP2-expressing cells, cAMP HTRF FRET, PGE2 co-stimulation. induction, % at 25 µM. 0.83% of 260,000 active;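 active = compounds whose cAMP rise, as percent of the full-agonist control response, exceeds 60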;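 also: rat C6 glioma line stably carrying human EP2 under a CMV promoter; the protocol text gives 20 µM as final concentration; 100% = response of wells given 1 µM PGE2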
# NPY1 pot ag – potentiates or activates human NPY-Y1 receptor; P25929; NPY-Y1 expressing cells, potentiator/agonist activation; activation, % at 3.6 µM; 0.37% of 220,000 active; in the data active = activation above about 33%, passing the limit was not always enough;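 also: cells stimulated with NPY at EC10 then isoproterenol at EC100; 0% = low agonist plus stimulus and 100% = saturating agonist plus stimulus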
# Target sequence (P25929 whole entry, looked up): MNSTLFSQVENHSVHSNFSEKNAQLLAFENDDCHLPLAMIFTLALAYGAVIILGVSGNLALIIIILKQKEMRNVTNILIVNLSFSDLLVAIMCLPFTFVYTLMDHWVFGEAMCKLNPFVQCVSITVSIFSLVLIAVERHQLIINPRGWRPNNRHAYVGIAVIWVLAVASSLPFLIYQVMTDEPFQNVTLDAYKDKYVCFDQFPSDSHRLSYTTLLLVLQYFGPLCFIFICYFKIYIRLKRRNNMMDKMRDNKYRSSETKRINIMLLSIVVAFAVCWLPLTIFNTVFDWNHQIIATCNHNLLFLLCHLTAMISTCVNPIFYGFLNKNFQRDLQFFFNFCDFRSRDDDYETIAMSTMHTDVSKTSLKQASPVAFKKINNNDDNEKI
# EP2 antag – blocks the human prostaglandin E2 receptor EP2; inhibition, % at 25 µM; 0.52% of 260,000 active; C6 glioma cells expressing human EP2, cAMP TR-FRET; cells stimulated with saturating PGE2; P43116;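 active = percent inhibition above 40 after rounding to a whole number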;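 also: rat C6 glioma host cells with rolipram phosphodiesterase inhibitor present; the protocol text gives 20 µM as final concentration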
# NPY-Y2 antag – blocks the human neuropeptide Y Y2 receptor; AID 793; 0.99% of 140,000 active; inhibition, % at 2.7 µM; P49146; NPY-Y2 expressing cells, antagonist mode; in the data active = inhibition above about 17%;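 also: 0% = vehicle with agonist challenge and 100% = reference antagonist with challenge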
# NPY-Y2 PAM-ag – potentiates or activates human NPY-Y2 receptor; cells expressing NPY-Y2, potentiator/agonist read-out; activation, % at 3.6 µM; 0.45% of 220,000 active; P49146; AID 1359; in the data active = activation above about 27%;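 also: cells stimulated with NPY near EC25 plus isoproterenol at EC100; 0% = vehicle plus submaximal agonist and 100% = vehicle plus saturating agonist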
# NPY-Y1 antag – NPY-Y1 (human) receptor antagonism | HEK293-CNG Y1 cells, membrane potential fluorescence; NPY at EC95, then isoproterenol | P25929 | inhibition, % at 3.6 µM | 1% of 200,000 active;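 active = inhibition above the campaign mean inhibition of all tested compounds plus 3 SD, cut at about 20% in these data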;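 also: 0% = DMSO wells given NPY plus isoproterenol and 100% = isoproterenol alone without NPY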
#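 Test system: HEK293 cells co-expressing NPY Y1 receptor and cyclic-nucleotide gated channel; Also added: NPY (25 nM), isoproterenol (1 µM), Ro 20-1724 (25 µM); Compound dosing: one concentration, 3.6 µM, in 0.4% DMSO; Timing: dye 3 h, compound 60 min room temperature, stimulation 45 min; Technique: Membrane-potential fluorescent dye readout.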
# The depositor's hits bear a star; . = not tested or not shown. Shown are actives, neighbours in structure and some others; about 2.8% of the full set was active somewhere.
SMILES,EP2 modulator,NPY1 pot ag,EP2 antag,NPY-Y2 antag,NPY-Y2 PAM-ag,NPY-Y1 antag
O=C1C=C(c2ccccc2)C(O)(c2ccccc2)C1 (configuration not stated),30,10,10,1,6,3
Cc1ccc(NC(=S)NC2CCCC2)cc1C,14,8,1,2,-5,0
Cn1c(N)c(C(=O)COc2ccc(Cl)cc2Cl)c(=O)n(C)c1=O,-9,7,5,.,3,5
Cc1cccc2cc(C(c3nnnn3C3CCCC3)N3CCN(c4ccccc4F)CC3)c(=O)[nH]c12 (configuration not stated),17,.,10,.,.,.
Cc1ccc(/C=C2\SC(=S)N(CCC(=O)NNS(=O)(=O)c3ccccc3)C2=O)cc1,65*,10,9,.,-31,.
O=C1Nc2ccccc2C12OCC(CCl)O2 (configuration not stated),-22,.,4,.,.,.
CCc1noc(C)c1C(=O)N1CC(C)OC(C)C1 (configuration not stated),19,78*,9,-1,96*,-10
COc1ccc(C2=NN(Cc3c(F)cccc3Cl)C(=O)CC2)cc1,63*,-10,9,.,4,7
Cc1ccc2cc(CN(Cc3nnnn3CCc3ccccc3)C3CCCC3)c(=O)[nH]c2c1C,33,.,9,.,.,.
COC(=O)c1sccc1NC(=O)c1ccccc1,-24,1,0,.,-23,8
CCn1c(CCCc2nc3c([nH]2)c(=O)n(C)c(=O)n3C)nc2c1c(=O)n(C)c(=O)n2C,-4,.,45*,.,.,.
O=[N+]([O-])c1ccccc1N/N=C/c1ccc2c(c1)OCO2,-4,4,9,.,4,-3
CCN1c2ccccc2-c2nc3ccccc3n2C1c1cccs1 (configuration not stated),35,-10,6,25*,-9,37*
CCCN1/C(=C2/SC(=S)N(CC)C2=O)C=Cc2ccccc21,63*,26,11,-4,11,-9
Cc1ccc(C(=O)C[n+]2cc(-c3ccc(C)cc3)n3c2CCCCC3)cc1,-5,-35,.,32*,-10,79*
O=C(Nc1ccc2nn(-c3ccc(F)cc3)nc2c1)c1cccnc1,-30,-3,10,.,4,0
CC(C)(C)C1=CC=C(C(C)(C)C)C(=O)C1=O,-47,-29,102*,.,-17,.
CC(=O)N1CCN(S(=O)(=O)c2ccc(F)c(Cl)c2)CC1,2,-6,3,.,-4,9
C=CCn1c2cc(C)sc2c2cnn(CC(=O)NCCc3ccc(OC)cc3)c(=O)c21,-11,.,.,.,.,.
O=C1c2cccc3c([N+](=O)[O-])ccc(c23)C(=O)N1c1nccs1,-26,-2,55*,0,5,-5
O=C(CCCN1C(=O)/C(=C/c2ccccc2)SC1=S)Nc1cccc(O)c1,-80,7,70*,.,14,-1
CC1=NOC(=O)/C1=C/c1ccc(-c2ccc(Cl)cc2)o1,-45,29,184*,4,1,2
O=C(Nc1ccc(OCC(F)(F)C(F)F)c(C(F)(F)F)c1)c1ccccc1,.,-39,45*,1,-15,2
O=C(NCCc1ccccc1)C1CCCN(S(=O)(=O)c2cnc[nH]2)C1 (configuration not stated),17,-16,13,0,73*,1
O=C(Cn1nnc(-c2ccc(NC(=O)c3cccnc3)cc2)n1)NCc1ccco1,-39,.,8,.,.,.
SMILES,EP2 modulator,NPY1 pot ag,EP2 antag,NPY-Y2 antag,NPY-Y2 PAM-ag,NPY-Y1 antag
Cc1ccc(NC(=O)c2cc(-c3ccc(C)o3)nc3ccccc23)cc1,33,-187,23,115*,-132,118*
COc1ccc2nc(NC(=O)CN3CCC(NC(=O)C4CCCCC4)CC3)sc2c1,36,.,14,.,.,.
COc1ccccc1C(N)c1nccn1C (configuration not stated),13,.,9,.,.,.
Cn1c(SCC(=O)n2c3c(c4ccccc42)CCCC3)nnc1-c1ccccc1,-2,0,5,0,4,3
Cc1ccc2[nH]c(=O)c(CN(CCO)Cc3nnnn3Cc3ccco3)cc2c1,-1,.,9,.,.,.
COCCn1nnnc1C(c1cc2ccc(C)cc2[nH]c1=O)N1CCN(c2ccc(F)cc2)CC1 (configuration not stated),-16,.,6,.,.,.
N#Cc1cn(Cc2ccc(Cl)cc2)c2ccccc12,67*,.,15,.,.,.
CCNNC(=O)C(O)(c1cccc(C)c1)c1cccc(C)c1,14,25,5,5,4,0
CCCC(c1nnnn1C(C)(C)CC)N(Cc1cccs1)Cc1cc2cc(C)c(C)cc2[nH]c1=O (configuration not stated),9,.,8,.,.,.
CCC(C)(C(=O)NC1CCCC1)N(Cc1cccs1)C(=O)Cc1cccs1 (configuration not stated),36,-30,8,38*,8,37*
COc1ccc(-c2noc(CCC(=O)NCc3cc(Br)ccc3OC)n2)cc1,-11,-32,12,6,3,2
COc1nccnc1NS(=O)(=O)c1ccc(NC(=S)NC(=O)/C=C/c2ccc(C)cc2)cc1,-104,.,72*,.,.,.
CCOC(=O)c1sc(-c2ccc(OC)cc2)cc1NC(C)=O,13,7,40*,-1,17,-4
NCCN1C(=O)c2ccccc2[C@@]1(O)c1ccc(Cl)cc1,0,.,13,.,.,.
CCN(Cc1ccccc1)C(c1ccccn1)c1nnnn1C(C)(C)CC (configuration not stated),45,-11,3,26*,-6,23*
CCCNC(=O)c1sc2c(c1C(=O)Nc1ccccn1)CCCC2,32,-20,6,.,-12,21*
Cc1ccc(C)c(CN2C(=O)C3(OCCCO3)c3ccccc32)c1,62*,-44,8,5,-19,5
COc1ccc(/C(O)=C2/C(=O)C(=O)N(CCN(C)C)C2c2ccc(O)c(OC)c2)c(C)c1 (configuration not stated),8,.,12,.,.,.
Cc1cc2cc(C(c3nnnn3CC3CCCO3)N3CCCc4ccccc43)c(=O)[nH]c2cc1C (configuration not stated),23,8,0,-2,7,-1
COc1ccccc1CC(=O)Nc1ccc(-c2noc(COc3cccc(C)c3C)n2)cc1,13,10,10,22*,-23,33*
O=C1c2ccccc2C(=O)N1SC1CCCCC1,-36,4,87*,2,-3,-3
Cc1ccc(CN(CC(=O)NC2CCCC2)C(=O)c2ccc(C)s2)cc1,-4,.,6,.,.,.
Cc1ccc(C)c2[nH]c(=O)c(CN(C(=S)Nc3ccc(F)cc3)C3CCCC3)cc12,12,.,9,.,.,.

# Bioassay records: PubChem BioAssay, several laboratories
